High-throughput results as filed in PubChem.
SUMO Mot1 rescue = blocks SUMOylation pathway, rescuing yeast Mot1-301 growth; S. cerevisiae Mot1-301 growth rescue, ATP luminescence, 38.5C; percent above DMSO median, 100 means doubled; AID 2716; 1% of 320,000 active; growth rescue, % at 18.8 µM;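 active means every valid replicate shows activation above 250% relative to neutral control wells; inactive means the rest, any valid replicate at or below 250%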;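 further: OY570 slx delta 5 strain wells were the positive control but not used for scaling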
Statin myotox sup = suppressors of simvastatin-induced myotoxicity in C2C12 myotubes. 0.78% of 330,000 active. AID 602340. rescue of ATP level, % at 7.49 µM. ATP luminescence, 48 h; scaled: DMSO 0, geranylgeraniol control 100;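 active means mean ATP rescue above about 67%, or every replicate alone reaching that limit, limit read from the data, passing the limit was not always enough; inconclusive means no clear call, values can overlap the other calls; inactive means mean under the limit and some replicate under it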;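 further: myotubes were challenged with 10 µM simvastatin during compound exposure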
ASAP1 inh = inhibitors of human ASAP1 ArfGAP activity. 0.19% of 360,000 active. AID 624377. inhibition, % at 16.5 µM. ASAP1-stimulated ARF1 GTP hydrolysis, GDP FP detection. Q9ULH1; in the data active means inhibition above about 25%;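 further: 0% = vehicle with enzyme and substrate and 100% = no enzyme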
ARFGAP1 inh = rat ARFGAP1 inhibition. Arfgap1-stimulated ARF1 GTP hydrolysis, GDP FP detection. inhibition, % at 16.5 µM. 0.26% of 360,000 active;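 active means inhibition above a per-plate limit, mean inhibition of low control wells plus 3 SD, cut at about 25% in these data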;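 further: 0% = DMSO wells with enzyme and 100% = wells lacking Arfgap1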
Target sequence (Q62848 1-136 limits assumed): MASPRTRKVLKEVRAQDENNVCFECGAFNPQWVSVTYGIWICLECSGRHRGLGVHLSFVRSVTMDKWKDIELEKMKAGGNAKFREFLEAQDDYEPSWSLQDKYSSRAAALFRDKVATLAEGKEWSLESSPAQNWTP
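Repeats: one replicate per compound; assay system: rat Arfgap1 catalytic domain, aa 1-136; times: enzyme reaction 120 min at 25 °C after 20 min preincubation; detection: FP of antibody-bound GDP Alexa 633 tracer, ex 620/em 688 nm; benchmarks: high control wells lacking Arfgap1, low control full reaction with DMSO; reagent: human ARF1(Δ1-17)-GTP substrate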
APOBEC3A inh = blocks human APOBEC3A ssDNA deamination. P31941. 0.41% of 330,000 active. recombinant A3A, FAM/TAMRA ssDNA deamination fluorescence. inhibition, % at 20 µM. AID 493011;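 active means at least 40% inhibition at 20 µM here, with at most 30% in a related deaminase screen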;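 further: plate controls were A3A with DMSO for no effect and wells lacking A3A enzyme for full effect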
A3G deaminase = blocks human APOBEC3G single-stranded DNA deamination | Q9HC16 | recombinant A3G, ssDNA deamination FAM/TAMRA fluorescence | inhibition, % at 20 µM | 0.28% of 330,000 active | AID 493012;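 active means inhibition of at least 40% at 20 µM, with no more than 30% in the related APOBEC3A deaminase screen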;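 further: plate controls were DMSO wells with A3G for no effect and wells lacking A3G enzyme for full effect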
Target sequence (Q9HC16 whole entry, looked up): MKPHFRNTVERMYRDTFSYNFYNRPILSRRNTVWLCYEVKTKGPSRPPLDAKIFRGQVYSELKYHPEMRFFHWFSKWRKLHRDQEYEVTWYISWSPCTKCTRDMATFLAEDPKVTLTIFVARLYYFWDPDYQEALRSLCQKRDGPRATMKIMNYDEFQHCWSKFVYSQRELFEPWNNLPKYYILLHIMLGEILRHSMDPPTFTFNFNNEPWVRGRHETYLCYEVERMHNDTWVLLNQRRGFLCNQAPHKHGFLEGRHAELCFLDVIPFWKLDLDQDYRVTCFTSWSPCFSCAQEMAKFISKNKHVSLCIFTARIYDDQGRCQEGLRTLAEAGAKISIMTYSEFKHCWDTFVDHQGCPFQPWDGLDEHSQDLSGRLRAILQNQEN
Mot1 SUMO dose = yeast SUMO pathway inhibition in dose response; 2,300 tested, under 10 active; shares compounds with SUMO Mot1 rescue; growth activity, percent, % at 42 µM; S. cerevisiae Mot1-301 galactose growth, ATP luminescence, 24 h; -100 = growth of slx-deleted rescue strain;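 active means Signal drops as the depositor expects, and the fitted half-maximal dose is no more than ten times the top valid tested dose; inconclusive means Poor fit, or a flat curve whose signal drops by 30% to 70%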;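 further: more negative values mean stronger growth rescue toward the control strain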
* hit, by the source's call; ? = inconclusive; . = no result given. Most compounds without a hit are left out; they make up all but 2.1% or so of the library.

SMILES	SUMO Mot1 rescue	Statin myotox sup	ASAP1 inh	ARFGAP1 inh	APOBEC3A inh	A3G deaminase	Mot1 SUMO dose
COc1ccc(C(=O)O)cc1S(=O)(=O)NCCN(C)C	824*	2	7	3	3	2	0
Cn1c(=O)c2c(ncn2CC(=O)OCC(=O)Nc2ccc(Cl)cc2)n(C)c1=O	847*	.	3	-2	4	2	0
Cc1noc(C)c1Cc1ccc(O)cc1	472*	3	9	8	1	-4	-1
O=C([C@@H]1[C@@H](CO)[C@@H]2Cn3c(ccc(-c4ccccc4F)c3=O)[C@H]1N2C(=O)C1CC1)N1CCOCC1	.	50	.	.	.	.	.
COc1ccc(-c2cnc3c(c2)C(=O)N([C@@H](C)CO)C[C@@H](C)[C@@H](CN(C)C(=O)C2CCCCC2)O3)cc1	.	10	.	.	.	.	.
Cc1ccc(N(C(=O)CCl)C(C(=O)NC2CCCCC2)c2cccnc2)cc1C (centres undefined)	369*	.	3	-10	.	.	0
CC1=CC2=NC(=O)/C(=C\c3cc(C)n(-c4ccccc4)c3C)C(=N)N2O1	511*	10	-2	21	27	-5	-1
COc1ccc2[nH]c(C(=O)N/N=C/c3ccccc3OC)cc2c1	503*	1	14	12	2	-5	0
COc1ccc(NC(=O)Nc2ccc3c(c2)CC(=O)N([C@@H](C)CO)C[C@@H](C)[C@H](CN(C)C)O3)cc1	.	16	.	.	.	.	.
COc1ccc(/C=N/NC(=O)CN(C2=NS(=O)(=O)c3ccccc32)c2ccccc2)cc1	-2	9	-9	-8	-2	-7	.
CCCCn1c(/N=C/c2ccc3c(c2)OCO3)nc2ccccc21	577*	9	3	5	0	-5	-1
O=C(CN1CCOCC1)NCC[C@@H]1CC[C@H](NC(=O)Nc2ccc(C(F)(F)F)cc2)[C@H](CO)O1	.	6	.	.	.	.	.
CCCC(=O)Nc1ccc2c(c1)C(=O)N(C)C[C@H](OC)[C@H](C)CN(CC1CCCC1)[C@@H](C)CO2	.	3	.	.	.	.	.
COc1ccccc1C(=O)Nc1ccc2c(c1)OC[C@@H](C)N(C)C[C@@H](C)[C@@H](OC)CN(C)C2=O	.	6	.	.	.	.	.
COc1ccc(C(C(=O)NC2CCCC2)N(C(=O)c2ccco2)c2ccc(OC)c(OC)c2)cc1 (centres undefined)	139	3	7	-4	-2	-3	.
CCOc1ccccc1CN1CCNC(=O)C1CC(=O)NCCN1CCOC1=O (centres undefined)	501*	1	10	5	-4	-2	1
Cc1ccc2c(c1)N(CC(=O)NCCCN1CCN(C)CC1)C(=O)CO2	634*	-38	11	12	1	-5	0
COc1cccc(/C=N/NC(=O)CNC(=O)c2ccncc2)c1O	11	-5	-2	7	-5	-4	.
C[C@@H]1CN([C@@H](C)CO)S(=O)(=O)c2ccc(C#CC3CC3)cc2O[C@@H]1CN(C)S(C)(=O)=O	.	-18	.	.	.	.	.
O=C(O)/C=C/c1cccnc1	399*	4	-5	5	-5	-6	0
CCOc1cc(C(=S)N2CCOCC2)ccc1OC(=O)c1ccc(C)cc1	414*	-5	-6	8	5	3	-1
CC(C)Oc1ccc(CCC(=O)NNC(=O)c2ccccc2C(=O)O)cc1	460*	?	-3	0	-5	-12	0
O=C(c1ccccc1F)N1C[C@@H]2[C@H](c3ccccc31)[C@@H](CO)N2C(=O)c1ccc(F)cc1	.	10	.	.	.	.	.
Fc1ccc(-c2cc(C(F)(F)C(F)F)[nH]n2)cc1	11	.	4	7	3	-2	.
O=C(CSc1cccc2cccnc12)Nc1cc(C(=O)O)cc(C(=O)O)c1	577*	7	1	11	-3	0	1
SMILES	SUMO Mot1 rescue	Statin myotox sup	ASAP1 inh	ARFGAP1 inh	APOBEC3A inh	A3G deaminase	Mot1 SUMO dose
CCC(=O)N1C[C@H]2[C@@H](c3ccccc31)[C@H](CO)N2Cc1cc(F)ccc1F	.	16	.	.	.	.	.
CCOC(=O)C1=C(C)NC(=O)NC1C (centres undefined)	11	-9	-9	0	-3	-1	.
COc1ccc(Cl)cc1NC(=O)c1cccc(NC(=O)CCC(=O)O)c1	10	10	-5	3	-3	-8	.
C[C@@H]1CN([C@H](C)CO)C(=O)c2cccc(NC(=O)Nc3ccc(C(F)(F)F)cc3)c2O[C@H]1CN(C)C(=O)Nc1ccc(C(F)(F)F)cc1	.	-35	.	.	.	.	.
C[C@H](CO)N1C[C@H](C)[C@@H](CN(C)C)Oc2ccc(NC(=O)c3ccncc3)cc2CC1=O	.	19	.	.	.	.	.
CCOc1ccc(-c2nnc(SCC(=O)N3CCCC3)o2)cc1	713*	-6	-9	-10	-6	-11	1
COc1ccc(NC(=O)Cn2c(=O)cnc3ccccc32)cc1S(=O)(=O)N1CCCCC1	428*	4	-13	3	6	-4	0
CO[C@H](CN(C)C(=O)C1CCOCC1)[C@@H](C)CN(C(=O)Nc1ccc(F)cc1)[C@@H](C)CO	.	-6	.	.	.	.	.
CN(C)c1ccc(CN(Cc2ccco2)C(=O)c2ccco2)cc1	366*	2	-4	-19	-6	-3	0
O=C(c1ccco1)N1CCN(C(=O)C2Cc3ccccc3CN2S(=O)(=O)c2ccc(F)cc2)CC1 (centres undefined)	901*	-3	9	-6	1	-4	0
CCc1ccc(-n2c(Cc3ccccc3)n[nH]c2=S)cc1	889*	.	12	-11	-6	13	2
CN1C[C@@H]2[C@H](c3ccccc31)[C@@H](CO)N2Cc1ccccc1	.	30	.	.	.	.	.
COc1ccc(N=C2S/C(=C\c3ccco3)C(=O)N2CC(C)C)cc1	-6	-7	-10	13	4	-1	.
O=[N+]([O-])c1cncc([N+](=O)[O-])c1Nc1ccccc1Cl	813*	28	15	2	-5	-6	0
Oc1ccccc1-c1cc(C(F)(F)C(F)F)[nH]n1	872*	-34	16	1	3	6	1
CCOC(=O)N1CCN(C(=O)c2cn(CC)c3ccc(S(=O)(=O)N4CC(C)CC(C)C4)cc3c2=O)CC1 (centres undefined)	4	.	-9	0	-2	-7	.
C[C@H]1CN([C@@H](C)CO)C(=O)c2cc(C#Cc3ccccc3)cnc2O[C@@H]1CN(C)C(=O)C1CC1	.	-6	.	.	.	.	.
Cc1ccc2c(c1)=N/C(=N\c1[nH]c(O)c3ccccc13)N=2	.	-120	5	7	.	.	.
CC(C)c1cn(CC[C@@H]2CC[C@H](NC(=O)C3CCC3)[C@H](CO)O2)nn1	.	1	.	.	.	.	.
NC(=O)C1CCN(C2CC(=O)N(c3ccc(F)c(Cl)c3)C2=O)CC1 (centres undefined)	649*	-5	-1	7	-1	-2	-1
